# Screening data (PubChem)
# Shown are actives, neighbours in structure and some others; about 2% of the full set was active somewhere.
# PTPN22 inh 2 = blocks human PTPN22 phosphatase activity; Q9Y2R2; inhibition, % at 2 µM; recombinant LYP catalytic domain, DiFMUP fluorescence; 96,000 compounds, 0.21% hits;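 active = inhibition at 2 µM at or above a set limit, the screen mean plus 3 SD, cut at about 24% in these data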;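 also: 0% = DMSO with enzyme and 100% = enzyme fully blocked by orthovanadate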
# PLK1 kinase inh = PLK1 (human) kinase inhibition; inhibition, % at 10 µM; recombinant PLK1 kinase, TR-FRET peptide phosphorylation; P53350; 97,000 compounds, 0.53% hits;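 active = inhibition of 50% or more in the single-concentration screen; inactive = inhibition below 50%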;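 also: 0% = DMSO max control and 100% = H-89 dihydrochloride min control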
# Target sequence (P53350 whole entry, looked up): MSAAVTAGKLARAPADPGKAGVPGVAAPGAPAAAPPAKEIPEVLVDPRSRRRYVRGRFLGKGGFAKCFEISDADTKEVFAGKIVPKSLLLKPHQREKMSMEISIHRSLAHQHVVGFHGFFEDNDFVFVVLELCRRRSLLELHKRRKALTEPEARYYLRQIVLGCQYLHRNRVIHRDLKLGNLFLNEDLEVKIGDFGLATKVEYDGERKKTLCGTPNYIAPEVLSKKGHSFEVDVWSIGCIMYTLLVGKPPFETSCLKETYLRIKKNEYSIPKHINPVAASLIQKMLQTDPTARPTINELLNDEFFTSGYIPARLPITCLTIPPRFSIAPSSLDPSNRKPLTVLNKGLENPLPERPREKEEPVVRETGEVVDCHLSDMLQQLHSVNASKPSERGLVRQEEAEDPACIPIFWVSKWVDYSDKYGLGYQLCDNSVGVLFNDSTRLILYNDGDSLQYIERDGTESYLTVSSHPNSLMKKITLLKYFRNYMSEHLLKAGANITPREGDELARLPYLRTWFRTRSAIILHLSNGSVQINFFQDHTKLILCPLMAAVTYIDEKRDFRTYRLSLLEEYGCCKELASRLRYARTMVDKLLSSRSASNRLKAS
# PLK1 PBD inh = blocks phosphopeptide binding to human Plk1 polo box domain. P53350. Plk1 PBD phosphopeptide binding, fluorescence polarization. inhibition, %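 (tested at about 20 µM)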. 97,000 compounds, 0.13% hits. AID 693; in the data active = inhibition above about 34%, passing the limit was not always enough
# LYP act = LYP (human) phosphatase activation; AID 697; 96,000 compounds, 0.11% hits; activation, % at 2 µM; recombinant LYP, DiFMUP fluorescence; 0 = plate median, 100 = signal doubled;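 active = activation at 2 µM above a set limit, the mean plus 5 SD, cut at about 37% in these data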
# EphB4 ephrin blk = blocks human EphB4 binding to ephrin-B2 | inhibition, % at 7 µM | EphB4 LBD / TNYL-RAW-Alexa532 peptide, fluorescence polarization | 97,000 compounds, 0.15% hits;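 active = inhibition above the screen-wide mean inhibition plus 3 SD, cut at about 15% in these data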;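 also: 0% = DMSO wells and 100% = excess unlabeled TNYL-RAW peptide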
# HIV Rev-RRE inh = HIV Rev-RRE protein-RNA interaction inhibition; P05866; Rev peptide-RRE RNA binding, FRET; inhibition, % at 8 µM; 97,000 compounds, 0.79% hits; AID 704;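 active = inhibition above the screen-wide mean plus 3 SD, cut at about 35% in these data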;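 also: 0% = median DMSO wells and 100% = median Neomycin B control wells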
#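 Test system – labelled RRE RNA duplex and labelled Rev peptide · Reagent – labelled Rev peptide · Doses – one concentration, 8 µM nominal · Incubation – 5 + 15 min at 25 °C · Signal – FRET fluorescence readout · Read-out basis – % inhibition of FRET ratio versus controls · Control set – DMSO wells as 0% and neomycin B wells as 100% inhibition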
# Redox H2O2 DR = counter-screen for Plk1 PBD inhibitors: redox cycling H2O2 generation | AID 876 | DTT | shares compounds with PLK1 PBD inh | EC50, µM | 120 tested, under 10 active; call rule not given here
# * marks the source's active call; other numbers are inactive results; x = not tested or not shown; [ ] = dose if it differs, or a comment.
SMILES,PTPN22 inh 2,PLK1 kinase inh,PLK1 PBD inh,LYP act,EphB4 ephrin blk,HIV Rev-RRE inh,Redox H2O2 DR
O=C(NC1(O)C(=O)c2ccccc2C1=O)c1ccccc1,11,5,82*,-13,-1,4,>50
Cc1ccccc1Oc1ncnc2oc(-c3ccccc3)cc12,0,-7,68*,3,-9,16,>50
CCOc1ccc(N2C(=O)Nc3ccccc3C2(O)C(=O)NCc2ccc3c(c2)OCO3)cc1 (stereo not given),-3,-6,-27,1,-6,-1,x
Cc1ccccc1NC(=O)CN1C(=O)S/C(=C\c2cccn2-c2cccc(C(=O)O)c2)C1=O,-3,-8,15,8,-12,-4,x
Cc1cc(C)n(-c2nnc3n2N=C(c2ccccc2)CS3)n1,-5,-4,46*,2,-4,-3,>50
COc1ccc(C(=O)/C=C/N(C)C)cc1,9,-3,-3,-6,7,6,x
Cc1cccc(NC(=O)CN(C)S(=O)(=O)c2ccc(Br)cc2)n1,8,-5,-7,-5,6,6,x
Cn1c(=O)c(NCCO)c2c3c(cccc31)C(=O)c1ccccc1-2,-9,-194,96*,4,31*[fluorescence artefact?],142*[fluorescence artefact?],>50
Cn1c(-c2cc3ccc(OC(=O)C(C)(C)C)cc3oc2=O)nc2ccccc21,2,-14,37*,1,7,2,>50
CC(=O)N(/N=C1\Sc2ccccc2C1=O)c1ccccc1,10,-5,101*,-5,-6,4,>50
CC(C)Sc1nc(N2CCOCC2)c2c(c1C#N)CC(C)(C)N(C)C2,1,8,48*,2,-6,1,>50
CSc1nc2c(c(=O)[nH]1)C(c1ccncc1)C(C(=O)OC(C)C)=C(C)N2 (stereo not given),-6,1,-9,4,-8,0,x
CSc1cc(-c2ccc(Cl)cc2)c(C(=O)N2CCCC2)s1,14,-3,-16,-10,6,11,x
Nc1ccc2c(c1)C(=O)C(=O)c1ccccc1-2,-4,-1,95*,4,2,4,>50
Cc1cc(Oc2ccccc2)nc(SCC(=O)Nc2ccc(Cl)cc2Cl)n1,3,-9,-6,-1,0,1,x
O=C(CNS(=O)(=O)c1ccc(Br)s1)N1CCCC1,-1,-3,44*,-2,6,5,>50
CCn1c(SCC(=O)O)nc2sc3c(c2c1=O)CCC3,6,-1,11,-5,0,-1,x
CCn1ncc(CN2CCN(C(=O)Nc3ccccc3C(=O)OC)CC2)c1C,-3,-7,39*,0,2,4,>50
Cc1ccc(S(=O)(=O)N2CCC(C(=O)NCc3ccncc3)CC2)cc1,19,-5,-29,-17,-2,5,x
COc1ccc2c3c(cccc13)NN=C2C,0,33,38*,-4,6,-19,>50
Cc1ccc(-c2nc(CSCC(=O)N3CCN(c4ccccn4)CC3)c(C)o2)cc1,4,-14,-23,-6,2,6,x
Cc1nn(-c2ccccc2)c(C)c1/C=N/NC(=O)c1cc(C2CC2)[nH]n1,9,-5,14,-4,-3,2,x
Cc1ccc(C(=O)c2c[nH]c(C(=O)NCCCN3CCOCC3)c2)cc1,8,-3,58*,-5,5,3,>50
O=C(NC1CCCCC1)/C(=N\O)c1ccccn1,-6,-11,-14,6,-3,3,x
CC1Cc2ccccc2N1C(=O)c1ccc2c(c1)nnn2C (stereo not given),-9,-6,50*,9,5,4,>50
Cc1cccc(CS(=O)(=O)Cc2ccc(C(=O)NCc3ccco3)o2)c1,0,-12,-2,-3,0,12,x
CC(C)CC(C(=O)Nc1oc(-c2ccco2)c(-c2ccco2)c1C#N)N1C(=O)c2ccccc2C1=O (stereo not given),6,-10,-2,-6,-6,15,x
Cc1ccc2cc(C(c3nnnn3C3CCCC3)N3CCN(c4ccccc4)CC3)c(=O)[nH]c2c1 (stereo not given),12,-5,61*,-13,-5,1,>50
